Measured values as given in ChEMBL document CHEMBL5252538, “β-Lactam analogues of combretastatin A-4 prevent metabolic inactivation by glucuronidation in chemoresistant HT-29 colon cancer cells” (Eur J Med Chem, 2017).
The source made the active and inactive calls. The rule behind the calls is not given here.

Assays:
[1] = system: HL-60; assay: Antiproliferative activity against […] human HL-60 cells assessed as inhibition of cell growth incubated for 72 hrs by alamar blue assay; type: functional, cell-based; settings: HL-60, 72 h
Procedure, shortened: (§1)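 Cells seeded 24 h before treatment (HL-60 4 × 10⁴, MCF-7 5 × 10³ per well), then given medium, vehicle (1% ethanol v/v) or serial dilutions (eight concentrations) for 72 h. Alamar Blue (10% v/v) added for 3–5 h at 37 °C in the dark, fluorescence read at ex 530/em 590 nm. Viability expressed relative to vehicle (100%), IC50 from dose–response curves; three experiments in triplicate.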

[2] = system: HT-29; assay: Antiproliferative activity against combretastatin A-4 resistant human HT-29 cells assessed as inhibition of cell growth incubated for 72 hrs by SRB assay; type: functional, cell-based; settings: HT-29, 72 h
Procedure, shortened: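 HT-29 (DMEM Glutamax, 10% FBS) seeded at 1 × 10⁴ cells/well, treated after 24 h with vehicle (1% ethanol v/v) or serial dilutions (eight concentrations) for 72 h; viability measured by sulforhodamine B protocol. Percent viability relative to vehicle control, IC50 from dose–response curves; mean of three experiments in triplicate.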

[3] = system: MCF7; assay: Antiproliferative activity against […] human MCF7 cells assessed as inhibition of cell growth incubated for 72 hrs by alamar blue assay; type: functional, cell-based; settings: MCF7, 72 h; procedure, shortened: as §1
[4] = target: Tubulin (Bos taurus) (UniProt Q6B856+Q862L2+Q862F3); assay: Inhibition of bovine tubulin polymerisation assessed as fold reduction in Vmax at 10 uM measured every 30 secs for 30 mins by spectrophotometric method relative to control; type: protein assay
[5] = system: Panel NCI-60 (60 carcinoma cell lines); assay: Antiproliferative activity against human panel NCI-60 (60 carcinoma cell lines) assessed as inhibition of cell growth at 10 uM incubated for 72 hrs by SRB assay; type: functional, cell-based
[6] = system: HT-29; assay: Induction of cell cycle arrest in human HT-29 cells assessed as accumulation of cells at G0/G1 phase at 1 uM incubated for 24 hrs by RAase A/PI staining based flow cytometry analysis (reference value: 57%); type: functional
[7] = target: Tubulin beta (Homo sapiens) (UniProt P68371+Q9H4B7+Q13509+P04350+Q3ZCM7+P07437+Q13885+Q9BVA1+Q9BUF5+A6NNZ2); assay: Binding affinity to colchicine binding site of beta-tubulin in human MCF7 cells assessed as inhibition of beta-tubulin-EBI adduct formation at 10 uM pretreated for 2 hrs followed by EBI addition and measured after 1.5 hrs by Western blot analysis; type: cell-based; settings: time 3.5 hrs
Procedure, shortened: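 Cells seeded at 5 × 10⁴/well, grown overnight, treated with vehicle (0.1% ethanol v/v) or compound (10 µM) for 2 h, then EBI (100 µM) added for 1.5 h. Cells washed with ice-cold PBS, lysed in Laemmli buffer, run on SDS-PAGE, blotted and probed for β-tubulin to detect the faster-migrating β-tubulin–EBI adduct; GAPDH reprobe for loading; three independent experiments.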

[8] = system: HT-29; assay: Induction of cell cycle arrest in human HT-29 cells assessed as accumulation of cells at G0/G1 phase at 1 uM incubated for 24 hrs in presence of 2,3-bis(amino((2aminophenyl)thio)methylene)succinonitrile by RAase A/PI staining based flow cytometry analysis (reference value: 57%); type: functional
[9] = target: Tubulin (Homo sapiens) (UniProt P68371+Q9H4B7+P0DPH7+P68366+Q13509+Q71U36+P04350+Q3ZCM7+P07437+P68363+Q9BQE3+Q6PEY2+Q13885+Q9BVA1+Q9BUF5); assay: Induction of microtubule disruption in human HT-29 cells assessed as effect on microtubule organization at 1 uM incubated for 16 hrs by immunofluorescence based confocal microscopic analysis; type: cell-based
[10] = system: HT-29; assay: Induction of cell cycle arrest in human HT-29 cells assessed as accumulation of cells at G2/M phase at 1 uM incubated for 24 hrs by RAase A/PI staining based flow cytometry analysis (reference value: 16%); type: functional
[11] = system: HT-29; assay: Induction of cell cycle arrest in human HT-29 cells assessed as accumulation of cells at G2/M phase at 1 uM incubated for 24 hrs in presence of 2,3-bis(amino((2-aminophenyl)thio)methylene)succinonitrile by RAase A/PI staining based flow cytometry analysis (reference value: 16%); type: functional

| SMILES | IC50 [1] [nM] | IC50 [2] [nM] | IC50 [3] [nM] | further results |
| --- | --- | --- | --- | --- |
| CCSc1ccc(C2C(Oc3ccccc3)C(=O)N2c2cc(OC)c(OC)c(OC)c2)cc1 (mixture of isomers) | 508 | 632 | 210 | – |
| CCOc1ccc(C2C(O)C(=O)N2c2cc(OC)c(OC)c(OC)c2)cc1 (mixture of isomers) | 11 | 15 | 7 | – |
| COc1ccc(C2CC(=O)N2c2cc(OC)c(OC)c(OC)c2)cc1O (racemic) | 8 | 521 | 6 | – |
| COc1ccc(C2CC(=O)N2c2cc(OC)c(OC)c(OC)c2)cc1 (racemic) | 76 | 65 | – | – |
| C=CC1C(=O)N(c2cc(OC)c(OC)c(OC)c2)C1c1ccc(SC)cc1 (racemic) | 61 | 113 | 51 | fold change (FC) [4]: 3.4 |
| COc1cc(N2C(=O)CC2c2ccc(SC)cc2)cc(OC)c1OC (racemic) | 69 | 108 | 67 | – |
| CCSc1ccc(C2C(Cl)C(=O)N2c2cc(OC)c(OC)c(OC)c2)cc1 (racemic) | 385 | 238 | 251 | – |
| COc1ccc(C2C(O)C(=O)N2c2cc(OC)c(OC)c(OC)c2)cc1O (racemic) | 5 | 463 | 3 | – |
| CCOc1ccc(C2C(Cl)C(=O)N2c2cc(OC)c(OC)c(OC)c2)cc1 (racemic) | 209 | 203 | 87 | – |
| CCSc1ccc(C2N(c3cc(OC)c(OC)c(OC)c3)C(=O)C2(Cl)Cl)cc1 (racemic) | 481 | 554 | 660 | – |
| CCSc1ccc(C2CC(=O)N2c2cc(OC)c(OC)c(OC)c2)cc1 (racemic) | 204 | 311 | 141 | – |
| CCSc1ccc(C2C(c3ccccc3)C(=O)N2c2cc(OC)c(OC)c(OC)c2)cc1 (racemic) | 430 | 3140 | 380 | – |
| CCOc1ccc(C2N(c3cc(OC)c(OC)c(OC)c3)C(=O)C2(Cl)Cl)cc1 (racemic) | 182 | 325 | 270 | – |
| C=CC1C(=O)N(c2cc(OC)c(OC)c(OC)c2)C1c1ccc(OC)cc1 (racemic) | 33 | 10 | 17 | – |
| COc1cc(N2C(=O)C(Cl)(Cl)C2c2ccc(SC)cc2)cc(OC)c1OC (racemic) | 223 | 306 | 291 | – |
| COc1ccc(C2C(O)C(=O)N2c2cc(OC)c(OC)c(OC)c2)cc1 (racemic) | 13 | 12 | 4 | – |
| COc1ccc([C@@H]2[C@@H](Oc3ccccc3)C(=O)N2c2cc(OC)c(OC)c(OC)c2)cc1O (relative stereo) | 7 | 692 | 23 | – |
| COc1ccc(/C=C\c2cc(OC)c(OC)c(OC)c2)cc1O [COMBRETASTATIN A4] | 1.9 | 4160 | 3.5 | fold change (FC) [4]: 2; Activity [6]: 52%; inhibition [7]: Active; Activity [8]: 14%; Activity [9]: inactive; Activity [10]: 15%; Activity [11]: 50% |

More lines, main results first:

| IC50 [1] [nM] | IC50 [2] [nM] | IC50 [3] [nM] | SMILES | further results |
| --- | --- | --- | --- | --- |
| 388 | 336 | 152 | COc1cc(N2C(=O)C(Oc3ccccc3)C2c2ccc(SC)cc2)cc(OC)c1OC (mixture of isomers) | – |
| > 50000 | > 50000 | > 50000 | COc1cc(N2C(=O)C(c3ccccc3)C2c2ccc(O)cc2)cc(OC)c1OC (mixture of isomers) | – |
| 161 | 135 | 56 | COc1ccc(C2C(Cl)C(=O)N2c2cc(OC)c(OC)c(OC)c2)cc1 (racemic) | – |
| 320 | 257 | 181 | C=CC1C(=O)N(c2cc(OC)c(OC)c(OC)c2)C1c1ccc(SCC)cc1 (racemic) | – |
| 279 | 204 | 131 | COc1cc(N2C(=O)C(C3CC3)C2c2ccc(SC)cc2)cc(OC)c1OC (racemic) | – |
| 19 | 52 | 23 | COc1ccc(C2C(Oc3ccccc3)C(=O)N2c2cc(OC)c(OC)c(OC)c2)cc1 (racemic) | – |
| 494 | 388 | 69 | CCOc1ccc(C2C(Oc3ccccc3)C(=O)N2c2cc(OC)c(OC)c(OC)c2)cc1 (racemic) | – |
| 803 | 1560 | 606 | CCSc1ccc(C2C(C3CC3)C(=O)N2c2cc(OC)c(OC)c(OC)c2)cc1 (racemic) | – |
| 88 | 65 | 64 | CCOc1ccc(C2CC(=O)N2c2cc(OC)c(OC)c(OC)c2)cc1 (racemic) | – |
| 522 | 137 | 73 | COc1cc(N2C(=O)C(Cl)C2c2ccc(SC)cc2)cc(OC)c1OC (racemic) | fold change (FC) [4]: 2; inhibition [5]: Active |
| 35 | 97 | 14 | C=CC1C(=O)N(c2cc(OC)c(OC)c(OC)c2)C1c1ccc(OCC)cc1 (racemic) | – |
| 144 | 271 | 133 | COc1ccc(C2N(c3cc(OC)c(OC)c(OC)c3)C(=O)C2(Cl)Cl)cc1 (racemic) | – |
| 16 | 12 | 6 | CCSc1ccc(C2C(O)C(=O)N2c2cc(OC)c(OC)c(OC)c2)cc1 (racemic) | – |
| 74 | 75 | 50 | CCOc1ccc(C2C(c3ccccc3)C(=O)N2c2cc(OC)c(OC)c(OC)c2)cc1 (racemic) | – |
